The text below walks through data of ChEMBL document CHEMBL3739360, “Indoline Amide Glucosides from Portulaca oleracea: Isolation, Structure, and DPPH Radical Scavenging Activity” (J Nat Prod, 2015).

Data set [1] can be described thus: Antioxidant activity assessed as DPPH radical scavenging activity after 30 mins by plate reader analysis. The data set is classed as physicochemical. Conditions: for Activity: 0.5 h. The gist of the method: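 DPPH radical (150 μM in MeOH, 180 μL) mixed with 20 μL compound in water (solutions 62.5–1000 μM); 30 min, room temperature, dark; absorbance 490 nm. Sample-only blanks in MeOH; water+DPPH and water+MeOH references. Vitamin C as positive control. Scavenging % from corrected absorbances; EC50 by nonlinear regression; triplicate, mean ± SD.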
On the technique in general: DPPH is a stable violet radical that fades when it is reduced.

Data set [2] in a line: Potency index, ratio of vitamin C EC50 to compound EC50 for DPPH radical scavenging activity.

The term EC50 denotes the concentration needed to bring the measured effect to its halfway point.

`O=C(O)[C@@H]1Cc2cc(O)c(O[C@@H]3O[C@H](CO[C@@H]4O[C@H](CO)[C@@H](O)[C@H](O)[C@H]4O)[C@@H](O)[C@H](O)[C@H]3O)cc2N1C(=O)/C=C/c1ccc(O[C@@H]2O[C@H](CO)[C@@H](O)[C@H](O)[C@H]2O)cc1`: in data set [1], the EC50 was determined as 43.5 µM and the Activity result is “Dose-dependent effect”.

Consider `O=C1O[C@H]([C@@H](O)CO)C(O)=C1O` [ASCORBIC ACID], for which, in data set [1], the EC50 amounted to 30.2 µM.

In the case of `O=C(O)[C@@H]1Cc2cc(O)c(O[C@@H]3O[C@H](CO[C@@H]4O[C@H](CO)[C@@H](O)[C@H](O)[C@H]4O)[C@@H](O)[C@H](O)[C@H]3O)cc2N1C(=O)/C=C/c1ccc(O)cc1`, in data set [1], the EC50 was determined as 42.9 µM and the Activity result was “Dose-dependent effect”.

As for `COc1cc(/C=C/C(=O)O[C@H]2[C@H](OC[C@H]3O[C@@H](Oc4cc5c(cc4O)C[C@@H](C(=O)O)N5C(=O)/C=C/c4ccc(O)cc4)[C@H](O)[C@@H](O)[C@@H]3O)O[C@H](CO)[C@@H](O)[C@@H]2O)ccc1O`, in data set [1], the EC50 was determined as 29.1 µM and the Activity entry is reported as “Dose-dependent effect”.

With `COc1cc(/C=C/C(=O)N2c3cc(O[C@@H]4O[C@H](CO)[C@@H](O)[C@H](O)[C@H]4O)c(O)cc3C[C@H]2C(=O)O)ccc1O[C@@H]1O[C@H](CO)[C@@H](O)[C@H](O)[C@H]1O`, in data set [1], the EC50 turned out to be 34.6 µM and the Activity result is on record as “Dose-dependent effect”.

With `COc1cc(/C=C/C(=O)OC[C@H]2O[C@@H](OC[C@H]3O[C@@H](Oc4cc5c(cc4O)C[C@@H](C(=O)O)N5C(=O)/C=C/c4ccc(O)cc4)[C@H](O)[C@@H](O)[C@@H]3O)[C@H](O)[C@@H](O)[C@@H]2O)ccc1O`, in data set [1], the EC50 stood at 35.4 µM and the Activity result was “Dose-dependent effect”.

Regarding `COc1cc(/C=C/C(=O)N2c3cc(O[C@@H]4O[C@H](CO[C@@H]5O[C@H](CO)[C@@H](O)[C@H](O)[C@H]5OC(=O)/C=C/c5ccc(O)c(O)c5)[C@@H](O)[C@H](O)[C@H]4O)c(O)cc3C[C@H]2C(=O)O)ccc1O`, the Ratio EC50 in data set [2] amounted to 2. Besides, in data set [1], the EC50 turned out to be 16.1 µM and the Activity result was “Dose-dependent effect”.

As for `O=C(/C=C/c1ccc(O)c(O)c1)O[C@H]1[C@H](OC[C@H]2O[C@@H](Oc3cc4c(cc3O)C[C@@H](C(=O)O)N4C(=O)/C=C/c3ccc(O)cc3)[C@H](O)[C@@H](O)[C@@H]2O)O[C@H](CO)[C@@H](O)[C@@H]1O`, the Ratio EC50 in data set [2] stood at 2. For the same compound, in data set [1], the EC50 came to 15.3 µM and the Activity entry was “Dose-dependent effect”.

Turning to `O=C(O)[C@@H]1Cc2cc(O)c(O[C@@H]3O[C@H](CO)[C@@H](O)[C@H](O)[C@H]3O)cc2N1C(=O)/C=C/c1ccc(O)cc1`, in data set [1], the EC50 turned out to be 35.1 µM and the Activity entry is recorded as “Dose-dependent effect”.

Turning to `O=C(O)[C@@H]1Cc2cc(O)c(O[C@@H]3O[C@H](CO)[C@@H](O)[C@H](O)[C@H]3O)cc2N1C(=O)/C=C/c1ccc(O[C@@H]2O[C@H](CO)[C@@H](O)[C@H](O)[C@H]2O)cc1`, in data set [1], the EC50 amounted to 38.3 µM and the Activity result is “Dose-dependent effect”.

On to `COc1cc(/C=C/C(=O)N2c3cc(O[C@@H]4O[C@H](CO[C@@H]5O[C@H](CO)[C@@H](O)[C@H](O)[C@H]5O)[C@@H](O)[C@H](O)[C@H]4O)c(O)cc3C[C@H]2C(=O)O)ccc1O[C@@H]1O[C@H](CO)[C@@H](O)[C@H](O)[C@H]1O`, for which, in data set [1], the EC50 stood at 40.9 µM and the Activity result was “Dose-dependent effect”.

Take `COc1cc(/C=C/C(=O)O[C@H]2[C@H](OC[C@H]3O[C@@H](Oc4cc5c(cc4O)C[C@@H](C(=O)O)N5C(=O)/C=C/c4ccc(O)c(OC)c4)[C@H](O)[C@@H](O)[C@@H]3O)O[C@H](CO)[C@@H](O)[C@@H]2O)ccc1O`: in data set [1], the EC50 came to 27.6 µM and the Activity entry is reported as “Dose-dependent effect”.

Take `COc1cc(/C=C/C(=O)N2c3cc(O[C@@H]4O[C@H](CO[C@@H]5O[C@H](CO)[C@@H](O)[C@H](O)[C@H]5O)[C@@H](O)[C@H](O)[C@H]4O)c(O)cc3C[C@H]2C(=O)O)ccc1O`: in data set [1], the EC50 turned out to be 40.1 µM and the Activity result is on record as “Dose-dependent effect”.

As to `COc1cc(/C=C/C(=O)O[C@H]2[C@H](OC[C@H]3O[C@@H](Oc4cc5c(cc4O)C[C@@H](C(=O)O)N5C(=O)/C=C/c4ccc(O[C@@H]5O[C@H](CO)[C@@H](O)[C@H](O)[C@H]5O)cc4)[C@H](O)[C@@H](O)[C@@H]3O)O[C@H](CO)[C@@H](O)[C@@H]2O)ccc1O`, in data set [1], the EC50 came to 31.6 µM and the Activity result was “Dose-dependent effect”.

`COc1cc(/C=C/C(=O)N2c3cc(O[C@@H]4O[C@H](CO)[C@@H](O)[C@H](O)[C@H]4O)c(O)cc3C[C@H]2C(=O)O)ccc1O`: in data set [1], the EC50 worked out at 35.1 µM and the Activity result was “Dose-dependent effect”.
